ChEMBL document CHEMBL1132285, “The presence of substituents on the aryl moiety of the aryl phosphoramidate derivative of d4T enhances anti-HIV efficacy in cell culture: A structure-activity relationship” (J Med Chem, 1999)

What was measured:
[1] = system: CCRF-CEM; experiment: In vitro effective compound concentration required to protect CEM/O cells against the cytopathogenicity of HIV-1; type: functional, cell-based; conditions: Homo sapiens
In short: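 CEM/0 cells at 250 000 cells/mL were infected with HIV-1 (~20 CCID50/mL) or HIV-2 strain ROD (~100 CCID50/mL), then mixed 1:1 with compound dilutions. After 4 days at 37 °C, giant cell formation was scored. EC50 is the concentration inhibiting HIV-induced giant cell formation by 50%. Values are means of 2–4 independent experiments.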

[2] = system: CCRF-CEM; experiment: In vitro effective compound concentration required to protect CEM/TK cells against the cytopathogenicity of HIV-2; conditions: Homo sapiens

- EC50 [1]: 0.651 µM
- EC50 [2]: 33 µM
Structure (SMILES): Cc1cn([C@H]2C=C[C@@H](CO)O2)c(=O)[nH]c1=O [STAVUDINE]
